Assay results published in the array DNA melting data of Ke et al. (doi:10.1101/2024.01.08.574731).

Experiments:
[1] = melting temperature; fluorescence melt of hairpins on a sequencing array, two-state fit, raised by 9.35 °C to match UV melts; conditions: sodium 0.088 M
Method in brief: (§1)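 Folding enthalpy and melting temperature come from bootstrapped two-state fits to Cy3 fluorescence of library hairpins carrying annealed Cy3 and quencher oligos on a sequenced MiSeq flow cell. Imaging was done in 50 mM Na-HEPES pH 8.0, 25 mM NaCl, stepping by 2.5 °C up to 60 °C, and signals were normalised to pre-quench Cy3 and to control constructs. Results of four replicates were combined by inverse variance, and fitted temperatures were raised by 9.35 °C to match UV melts.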

[2] = folding enthalpy; higher = less favourable; fluorescence melt of hairpins on a sequencing array, two-state fit; conditions: sodium 0.088 M
Method in brief: as §1

Sequence	Tm [1] [°C]	folding enthalpy [2] [kJ/mol]
GGTTAAACGAAAGTTACC (((..(((....))))))	32	-60
GGTTAAGCGAAAGCTACC (((..(((....))))))	39.4	-76.2
GGTTAAGGAAACTTGACC (((.(((....))).)))	40.3	-126
GGTTACCGAAAGGTGACC (((.(((....))).)))	58.8	-173
GGTTACGAAAGTACCACC ((((((....)))..)))	36.6	-60.3
GGTTACGAAAGTACGACC ((((((....)))..)))	31.4	-62.4
GGTTACGAAAGTAGACC ((((((....))).)))	41.4	-106
GGTTACGAAAGTATACC ((((((....))).)))	43.1	-99.6
GGTTACGGAAACGCAACC ((((.((....)).))))	46.6	-137
GGTTAGCGAAAGCTACC (((.(((....))))))	53.3	-72
GGTTAGCGAAAGCTGACC (((.(((....))).)))	58.4	-152
GGTTATCCGAAAGGAACC (((..(((....))))))	30.2	-63.4
GGTTATGCGAAAGCAACC (((..(((....))))))	38.3	-63
GGTTATGGAAACATGACC (((.(((....))).)))	45.4	-139
GGTTCACGAAAGTGACC (((.(((....))))))	59	-64.8
GGTTCCGAAAGGAACACC ((((((....)))..)))	51.9	-36.9
GGTTCCGAAAGGACACC ((((((....))).)))	48	-102
GGTTCCGAAAGGATGACC ((((((....)))..)))	38.2	-77.2
GGTTCGAAAGAACC (((((....)))))	64.8	-118
GGTTCGCGAAAGCGCACC (((.(((....))).)))	55.4	-123
GGTTCTCGAAAGAGACC (((.(((....))))))	49.7	-87.2
GGTTCTCGAAAGAGCACC (((.(((....))).)))	45.9	-130
GGTTGACGAAAGTCACC (((.(((....))))))	53.5	-82.7

Sequence	Tm [1] [°C]	folding enthalpy [2] [kJ/mol]
GGTTGACGAAAGTCGACC (((.(((....))).)))	63	-196
GGTTGAGGAAACTCAATC (.(((((....))))).)	43.4	-118
GGTTGTGCGAAAGCAACC (((..(((....))))))	42.8	-79.7
GGTTGTGGAAACACAACC (((((((....)))))))	66.3	-176
GGTTGTGGAAACACAATC (.(((((....))))).)	47.9	-124
GGTTGTGGAAACGCAATC (.(((.(....).))).)	35.7	-86
GGTTTAACGAAAGTTACC (((..(((....))))))	29.6	-61.1
GGTTTAGCGAAAGCTACC (((..(((....))))))	32	-50.5
GGTTTAGGAAACCAAACC (((((.(....).)))))	37	-96
GGTTTCACGAAAGTGACC (((..(((....))))))	29.2	-51.3
GGTTTCCGAAAGGAGACC (((.(((....))).)))	54.4	-214
GGTTTCGAAAGAAACACC ((((((....)))..)))	45.7	-47.2
GGTTTCGAAAGAAAGACC ((((((....)))..)))	30.1	-60.2
GGTTTCGAAAGAACAACC ((((((....)))..)))	30.4	-54.4
GGTTTCGCGAAAGCGACC (((..(((....))))))	32.1	-33.8
GGTTTCGGAAACGAGATC (.(.(((....))).).)	27.7	-48.4
GGTTTCGGAAACGGAATC (.((.((....)).)).)	33.4	-87
GGTTTCTCGAAAGAGACC (((..(((....))))))	32.6	-78.7
GGTTTGGGAAACTAAACC (((((.(....).)))))	44.7	-138
GGTTTGTCGAAAGACACC (((..(((....))))))	31.2	-45.5
GGTTTTCCGAAAGGAACC (((..(((....))))))	31.1	-50.4
GGTTTTGGAAACGAAATC (.(((.(....).))).)	25.2	-50.5
GTAAAAGGAAACTTTTAC (((((((....)))))))	46.4	-155

Sequence	Tm [1] [°C]	folding enthalpy [2] [kJ/mol]
GTAAACCCGAAAGGGTAC (((..(((....))))))	32.8	-42.2
GTAAACCGAAAGGTCTAC (((.(((....))).)))	35.6	-80.3
GTAAACGAAAGTTGCTAC ((((((....)))..)))	29	-39.7
GTAAACGCGAAAGCGTAC (((..(((....))))))	35	-34.6
GTAAAGACGAAAGTCTAC (((..(((....))))))	29.8	-48.6
GTAAAGGGAAACCCTTAC ((((.((....)).))))	32.8	-92.8
GTAAAGGGAAACCTTTGC (.(((((....))))).)	37.5	-119
GTAAAGTCGAAAGACTAC (((..(((....))))))	31.9	-49
GTAAATCGAAAGATGTAC (((.(((....))).)))	34.4	-96.9
GTAAATCGAAAGATTAC (((.(((....))))))	33.9	-58.6
GTAAATGAAAATTTAC ((((((....))))))	37.2	-109
GTAAATGCGAAAGCATAC (((..(((....))))))	29.3	-45.5
GTAACCGAAAGGTGTAC ((((((....))).)))	41.3	-81.5
GTAACCGAAAGGTTATAC ((((((....)))..)))	43.7	-56.1
GTAACCGAAAGGTTTAC ((((((....))).)))	43	-59.4
GTAACGAAAGTTAC (((((....)))))	55	-109
GTAACGCCGAAAGGCTAC (((..(((....))))))	27.1	-29.2
GTAACGGGAAACTGTTGC (.(((.(....).))).)	32.9	-95.4
GTAACTGGAAACGGTTAC (((((.(....).)))))	44.1	-136
GTAAGAGAAATCTTAC ((((((....))))))	38.6	-92
GTAAGCCGAAAGGCTAC (((.(((....))))))	47.3	-48.3
GTAAGCGAAAGCTGATAC ((((((....)))..)))	29.8	-51.1
GTAAGCGGAAACGCTCAC ((.((((....)))).))	37.7	-56.3

Sequence	Tm [1] [°C]	folding enthalpy [2] [kJ/mol]
GTAAGCTCGAAAGAGTAC (((..(((....))))))	27	-51.2
GTAAGGTCGAAAGACTAC (((..(((....))))))	29.1	-54.7
GTAAGTCGAAAGACTAC (((.(((....))))))	39.5	-70.9
GTAAGTGCGAAAGCATAC (((..(((....))))))	27.2	-46.8
GTAAGTGGAAACGCTTAC (((((.(....).)))))	45.4	-116
GTAAGTGGAAACGTTTAC ((((..(....)..))))	27.5	-44.6
GTAATACGAAAGTAATAC (((.(((....))).)))	34	-84.4
GTAATACGAAAGTATAC (((.(((....))))))	34.5	-66.8
GTAATCCGAAAGGAGTAC (((.(((....))).)))	49.9	-119
GTAATCGAAAGATGTAC ((((((....))).)))	30.8	-70.9
GTAATCGCGAAAGCGTAC (((..(((....))))))	26.7	-25.8
GTAATGAAAATTAC (((((....)))))	34.1	-65.3
GTAATGGGAAACTATTAC (((((.(....).)))))	34.5	-119
GTAATTCCGAAAGGATAC (((..(((....))))))	28.2	-44.2
GTAATTCGAAAGAACTAC (((.(((....))).)))	30	-61.1
GTAATTCGAAAGAAGTAC (((.(((....))).)))	42.3	-105
GTACAACGAAAGTTATAC (((.(((....))).)))	30.4	-80.1
GTACAACGAAAGTTTTAC (((.(((....))).)))	36.7	-78
GTACAAGGAAACTTGTAC (((((((....)))))))	53.2	-163
GTACACGAAAGTGCGTAC ((((((....)))..)))	30.8	-44.9
GTACACGAAAGTGGCTAC ((((((....)))..)))	35.7	-58.3
GTACACGAAAGTGGTTAC ((((((....)))..)))	30.5	-44.9
